FN deposition inh: inhibitors of fibronectin matrix deposition, primary screen, AH1F cells, Alexa488-fibronectin fluorescence, plate reader; hit rate 0.086% among 350,000; inhibition, % at 12.6 µM; AID 743247, 2014; AH1F fibroblasts, overnight;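 active = mean inhibition across replicates of 30% or more, regardless of how many single replicates reach that level; inconclusive = mean under 30% yet at least half of replicates reach 30%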;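 note: positive control wells lacked labelled fibronectin entirely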
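Measured by – fluorescence 485/525 nm · System – AH1F fibroblast monolayer, labelled fibronectin deposition · Amount – 10000 cells per well · Buffer or medium – serum-reduced DMEM (2% serum) · Doses – single dose, pinned · Also added – fluorescent fibronectin at 24 nM final · Schedule – 1 h cell attachment, overnight exposure to compound and label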
ARNT-TACC3 inh: disruptors of ARNT/TACC3 protein interaction, primary screen, biochemical, AlphaScreen, single concentration; Transforming acidic coiled-coil-containing protein 3 (Homo sapiens), Q9Y6A5; AlphaScreen His-ARNT PAS-B/GST-TACC3 binding, luminescence; TACC3 fragment carries E629A point mutation; inhibition, % at 9.99 µM; hit rate 0.66% among 390,000;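 active = mean inhibition of replicates at least 50% and at least half of replicates each reaching 50%; inconclusive = half or more replicates reach 50% but mean below 50%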;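 note: 0% = complete ARNT plus TACC3 wells and 100% = ARNT alone without TACC3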
DENV2 CPE rescue: inhibitors of DENV2 cytopathic effect, primary screen, cell-based, plate reader, single concentration. DENV2-infected cells, cytopathic effect rescue. CPE inhibition, % at 9.99 µM. hit rate 1.7% among 350,000. AID 651640, 2012; in the data active = CPE inhibition above about 20%, passing the limit was not always enough; inconclusive = no clear call, values can overlap the other calls; tested in BHK-21 cells;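 note: 0% = median of neutral control wells and 100% = median of positive control wells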
SIRT5 block: SIRT5 desuccinylase inhibitors, primary screen, biochemical, fluorescence imaging, single point, set 5; hit rate 1.1% among 330,000; NAD-dependent protein deacylase sirtuin-5, mitochondrial (Homo sapiens), Q9NXA8; Purified SirT5, succinyl-peptide AMC, trypsin-coupled fluorescence; AID 652115, 2013; inhibition, % at 15 µM; in the data active = inhibition above about 15%; inconclusive = no clear call, values can overlap the other calls
Target sequence (Q9NXA8 whole entry, looked up): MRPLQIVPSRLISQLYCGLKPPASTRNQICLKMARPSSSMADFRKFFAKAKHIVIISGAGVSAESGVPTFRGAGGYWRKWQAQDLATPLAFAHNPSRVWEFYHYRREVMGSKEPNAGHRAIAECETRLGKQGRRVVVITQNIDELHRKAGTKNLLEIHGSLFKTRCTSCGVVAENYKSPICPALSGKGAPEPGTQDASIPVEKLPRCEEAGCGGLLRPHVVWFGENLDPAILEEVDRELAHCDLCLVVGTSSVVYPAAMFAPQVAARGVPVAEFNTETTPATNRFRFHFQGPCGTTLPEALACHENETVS
FGF22 binding: binders of human FGF22 protein, primary screen, FGF22 synaptogenesis inhibitor project, biophysical, thermal shift, single point; Fibroblast growth factor 22 (Homo sapiens), Q9HCT0; recombinant FGF22 thermal shift, SYPRO orange fluorescence; percent of sucrose octasulfate shift, DMSO zero; activity (Tm shift, normalised), % at 9.99 µM; hit rate 1.5% among 340,000; AID 651658, 2012;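 active = mean Tm shift, scaled 0 neutral to 100 positive control, at about 1.3% or above, every replicate too, limit read from the data; inconclusive = no clear call, values can overlap the other calls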
Target sequence (Q9HCT0 whole entry, looked up): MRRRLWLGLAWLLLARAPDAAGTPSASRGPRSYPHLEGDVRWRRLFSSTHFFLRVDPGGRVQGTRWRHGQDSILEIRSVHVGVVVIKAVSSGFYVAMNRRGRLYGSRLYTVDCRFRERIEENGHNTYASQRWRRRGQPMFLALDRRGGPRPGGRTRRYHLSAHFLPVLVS
Xi reactivation: activators of inactive X chromosome reactivation, primary screen, imaging, XiGFP fibroblasts, GFP high-content imaging, set 2. XiGFP mouse fibroblasts, % GFP-positive cells imaging, 3 d; cells co-treated with 5-aza-dC sensitizer; scaled so ellipticine positive control = 100%. activation, % at 7.58 µM. hit rate 0.055% among 360,000. AID 743238, 2013;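 active = mean normalized replicate activation at least 10% and every replicate at or above 10%; inconclusive = only one of the two criteria met; inactive = mean below 10% and not all replicates reach 10%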;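 note: 0% = median of on-plate neutral control wells and 100% = ellipticine 6 µM median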
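System: SV40-immortalized XiGFP fibroblast cells, line 68-5-11 / Incubation: 3-day compound exposure, then 15 min fixation at room temperature / Compound: single concentration per compound, delivered by pin transfer / Buffer or medium: DMEM plus 5-aza-dC sensitizer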
* = called active by the depositor; ? = inconclusive; / = no result given. In the library only some 3.8% were active in any assay of this set; here they are far more common.

SMILES	FN deposition inh	ARNT-TACC3 inh	DENV2 CPE rescue	SIRT5 block	FGF22 binding	Xi reactivation
N#C[C@H]1[C@@H](c2ccccc2-c2ccc(F)cc2)[C@@H](CO)N1c1ncc(-c2ccccc2)s1	-8	/	23*	0	0	0
Cc1ccc(S(=O)(=O)NCC[C@H]2CC[C@@H](NC(=O)Nc3ccccc3F)[C@@H](CO)O2)cc1	/	-12	16	0	0	0
CCS(=O)(=O)N1CCCCN2[C@H](CO)[C@H](c3ccc(C#Cc4ccccn4)cc3)[C@@H]2C1	-1	3	-1	5	0	0
O=C(OCc1c(F)cccc1Cl)c1cc([N+](=O)[O-])ccc1N1CCOCC1	-3	-1	68*	7	-1	-1
Cc1ccsc1/C=N/NC(=O)c1c[nH]c2ccccc12	6	/	/	/	/	/
Cc1onc(-c2ccccc2)c1C(=O)c1c[nH]c(C(=O)NCc2ccncc2)c1	-3	1	3	-4	0	0
CCN(CC)c1nc(-c2ccccn2)nc(-c2ccccc2)c1C#N	/	0	-7	0	43*	0
CC1CN(C(=O)c2ccccc2Nc2ccc(SC(F)F)cc2)CC(C)O1 (configuration not stated)	-9	-7	14	1	44*	0
O=C(O)C1=CCC(c2ccc(Cl)c(Cl)c2)N(S(=O)(=O)c2ccc(F)cc2)C1c1cccc(F)c1 (configuration not stated)	-3	/	6	/	43*	0
Cc1ccc(/C=C2/C(=O)ON=C2c2ccccc2)o1	-3	-3	42*	/	0	0
CCN(CC)C(=O)C1=C(C)N(Cc2ccc(C(C)(C)C)cc2)C(=O)C(CC(=O)NC2CCCCC2)C1 (configuration not stated)	-4	/	3	3	0	0
CO[C@H](CN(C)C(=O)C1CCOCC1)[C@H](C)CN(C(=O)Nc1ccc(F)cc1)[C@@H](C)CO	1	0	-5	-5	0	0
Cn1cnc(S(=O)(=O)N2CCCCN3[C@H](CO)[C@@H](c4ccc(-c5ccccc5)cc4)[C@H]3C2)c1	/	4	26*	0	0	0
CCCNC(=O)N[C@@H]1CC[C@H](CCn2cc(C3CCCCC3)nn2)O[C@@H]1CO	-8	-11	5	17*	0	0
CCC(=O)N1C[C@H](O)COC[C@H]2O[C@@H](CC(=O)NCc3ccc(Oc4ccccc4)cc3)CC[C@@H]21	6	-12	92*	4	0	0
O=C(c1ccco1)N1CCN(C(=O)c2ccc(-c3cccc(C(F)(F)F)c3)o2)CC1	-1	2	101*	1	0	0
CCCNC(=O)Nc1ccc2c(c1)C(=O)N(C)C[C@H](OC)[C@@H](C)CN(C(C)=O)[C@@H](C)CO2	-4	/	-1	0	/	0
Cc1ccc(NC(=S)N(Cc2ccccc2)C(C)C)cc1	1	4	-3	-1	0	0
CCC(C)[C@H]1CN=C(N)N1CCCc1cc(OC)c(OC)c(OC)c1 (some centres not stated)	2	0	-10	23*	0	0
CC(C)(C)n1nnnc1C(c1cccnc1)N1CCOCC1 (configuration not stated)	-5	1	-2	20*	0	0
CCCC(=O)OCCNc1cc(Sc2nccn2C)c2nonc2c1[N+](=O)[O-]	12	-4	/	/	/	23*
O=S(=O)(c1ccc(F)cc1)N1CC[C@H]2[C@H](CO)Nc3ccc(Br)cc3[C@H]21	20	-5	14	5	0	0
CC(C(=O)NC(N)=O)N1C(=O)NC(c2ccccc2)(c2ccccc2)C1=O (configuration not stated)	3	0	-2	19*	0	0
CCN(CC)CCNC(=O)c1ccc(NC(=O)c2cccc(S(=O)(=O)N(C)C3CCCCC3)c2)cc1	0	5	20	-2	0	0
NC(=O)CC(NC(=O)Cc1ccc(Cl)cc1)c1ccc(NC2CC3CCC2C3)c([N+](=O)[O-])c1 (configuration not stated)	6	-2	8	-2	0	0
SMILES	FN deposition inh	ARNT-TACC3 inh	DENV2 CPE rescue	SIRT5 block	FGF22 binding	Xi reactivation
C/C=C/c1ccc(OC(C)=O)c(OC)c1	-4	20*	-21	/	0	0
CC(=O)N(C)C[C@H]1Oc2c(cccc2N(C)C)C(=O)N(C)C[C@@H]1C	1	/	/	/	/	0
COCC(=O)Nc1ccc2c(c1)C(=O)N(C)C[C@H](OC)[C@H](C)CN(CC1CCCCC1)[C@H](C)CO2	-5	-2	-3	0	0	0
CC1(C)C(C=C(Cl)Cl)C1C(=O)N/N=C/c1ccccc1F (configuration not stated)	-1	-11	-4	0	0	0
OC[C@@H]1CC[C@@H]2O[C@H](CCc3ccc(-c4ccc(F)cc4)cc3)[C@@H](n3cc(C4CC4)nn3)C[C@@H]2O1	/	/	3	2	0	/
COc1ccc(C(=O)/C=C/c2ccc(OC)c(CN3CCOCC3)c2)cc1	-5	13	/	/	/	0
C[C@@H]1CN([C@@H](C)CO)C(=O)c2cccc(NS(=O)(=O)c3ccc(F)cc3)c2O[C@H]1CN(C)C(=O)Nc1ccccc1	/	-8	-2	22*	0	/
O=C(NN=Cc1c(O)ccc2ccccc12)c1ccc2c(c1)OCO2	-8	-1	-6	-4	0	0
COc1ccc(NC(=O)N(C)C[C@H]2Oc3ccc(NS(C)(=O)=O)cc3CC(=O)N([C@H](C)CO)C[C@@H]2C)cc1	-9	6	0	-3	0	0
COc1ccc2c3c(n(C)c2c1)[C@@H](CO)N(S(C)(=O)=O)CC31CCN(CC2CCCCC2)CC1	13	/	9	0	0	0
O=[N+]([O-])c1ccc2nc(C(O)C(O)c3nc4ccc([N+](=O)[O-])cc4[nH]3)[nH]c2c1 (configuration not stated)	6	6	8	100*	0	0
O=C(CN1CCOCC1)NCC[C@H]1CC[C@@H](NC(=O)Nc2ccccc2)[C@@H](CO)O1	3	-2	1	0	0	1
CCCC(=O)Nc1ccc2c(c1)C(=O)N(C)C[C@@H](OC)[C@@H](C)CN(C(=O)c1ccccc1F)[C@H](C)CO2	-8	-12	-10	-6	0	1
CCS(=O)(=O)Nc1ccc2c(c1)C(=O)N(C)[C@H]1CC[C@@H](CC(=O)N3CCN(C)CC3)O[C@H]1CO2	6	-2	0	1	0	0

Screening results: PubChem BioAssay, Broad Institute
